Measured values as given in ChEMBL document CHEMBL1123963, “Conformational preference for the binding of biaryl substrates and inhibitors to the active site of phenylethanolamine N-methyltransferase” (J Med Chem, 1988).

Experiments:
[1] = biological target: T1, Phenylethanolamine N-methyltransferase (Bos taurus, UniProt P10938); test: In vitro inhibition of compound towards phenylethanolamine N-methyltransferase(PNMT) isolated from bovine adrenal glands
T1 sequence (P10938 whole entry): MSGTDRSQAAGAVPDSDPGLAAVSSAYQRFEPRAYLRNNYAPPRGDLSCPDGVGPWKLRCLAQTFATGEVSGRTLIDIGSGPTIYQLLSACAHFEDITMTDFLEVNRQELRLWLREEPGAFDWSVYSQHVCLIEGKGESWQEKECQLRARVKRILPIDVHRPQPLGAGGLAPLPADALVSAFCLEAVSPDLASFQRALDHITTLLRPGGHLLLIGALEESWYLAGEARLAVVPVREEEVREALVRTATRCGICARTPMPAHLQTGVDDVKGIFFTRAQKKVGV
In short: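 Inhibition was measured on bovine adrenal PNMT partially purified through the isoelectric precipitation step. The radiochemical assay used phosphate buffer (pH 8.0) with unlabeled and [methyl-3H]AdoMet, 30 min at 37 °C. It was quenched with pH 10 borate buffer and extracted into toluene-isoamyl alcohol (7:3). Ki came from at least three inhibitor concentrations with phenylethanolamine as the variable substrate; compounds were tested as hydrochloride salts.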

[2] = Activity of the substrate is measured as the ratio of 100*Vmax/Km
In short: (§1)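 Bovine adrenal PNMT, purified through the isoelectric precipitation step, was used. The radiochemical assay contained phosphate buffer (pH 8.0), unlabeled AdoMet, [methyl-3H]AdoMet and enzyme, incubated 30 min at 37 °C. It was stopped with borate buffer (pH 10) and extracted into toluene-isoamyl alcohol (7:3). Km and Vmax came from at least five concentrations of the variable substrate; compounds were tested as hydrochloride salts.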

[3] = substrate: NCC(O)c1ccc2c(c1)Cc1ccccc1-2; test: (§2) In vitro enzyme kinetics (PNMT) of the compound expressed as Michaelis constant isolated from bovine adrenal glands; in short: as §1
[4] = substrate: NCC(O)c1ccc(-c2ccccc2)cc1; test: as §2; in short: as §1
[5] = substrate: NC[C@@H](O)c1ccccc1; test: as §2; in short: as §1
[6] = substrate: NCC(O)c1cccc2c1Cc1ccccc1-2; test: as §2; in short: as §1
[7] = substrate: NCC(O)c1cccc(-c2ccccc2)c1; test: (§3) In vitro enzyme kinetics (PNMT)of the compound expressed as turnover rate isolated from bovine adrenal glands; in short: as §1
[8] = substrate: NCC(O)c1ccc2c(c1)Cc1ccccc1-2; test: as §3; in short: as §1
[9] = substrate: NCC(O)c1ccc(-c2ccccc2)cc1; test: as §3; in short: as §1
[10] = substrate: NC[C@@H](O)c1ccccc1; test: as §3; in short: as §1
[11] = substrate: NCC(O)c1cccc2c1Cc1ccccc1-2; test: as §3; in short: as §1

CC(N)c1ccc2c(c1)Cc1ccccc1-2 (stereo unspecified)
Ki [1]: 185 µM

NCC(O)c1ccc(-c2ccccc2)cc1 (stereo unspecified)
Ratio [2]: 5.2

NCC(O)c1cccc2c1Cc1ccccc1-2 (stereo unspecified)
Ratio [2]: 0.015

NC[C@@H](O)c1ccccc1
Ratio [2]: 3.1

CC(N)c1cccc2c1Cc1ccccc1-2 (stereo unspecified)
Ki [1]: 4.14 µM

NCC(O)c1cccc(-c2ccccc2)c1 (stereo unspecified)
Ratio [2]: 0.07

NCC(O)c1ccc2c(c1)Cc1ccccc1-2 (stereo unspecified)
Ratio [2]: 6.7

B1: Phenylethanolamine N-methyltransferase (Bos taurus), P10938 (protein)
chain: T1 sequence (P10938 whole entry)
Km [3]: 26.3 µM
Km [4]: 82 µM
Km [5]: 70 µM
Km [6]: 297 µM
Vmax (nM min-1 (mg of protein)-1) [7]: 0.46
Vmax (nM min-1 (mg of protein)-1) [8]: 1.76
Vmax (nM min-1 (mg of protein)-1) [9]: 4.3
Vmax (nM min-1 (mg of protein)-1) [10]: 2.2
Vmax (nM min-1 (mg of protein)-1) [11]: 0.046
